The values that follow come from ChEMBL document CHEMBL4513216, “Probing the Open Global Health Chemical Diversity Library for Multistage-Active Starting Points for Next-Generation Antimalarials” (ACS Infect Dis, 2020).

The series in a line: Toxicity liver stage against HepG2, at 10uM. It is filed as cell-based. Also on record: test concentration 10 uM, cell line HepG2-A16-CD81EGFP. The note with it: human, HepG2-A16-CD81EGFP cells; read-out: INHIBITION
An outline of the steps: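 Uninfected HepG2-A16-CD81EGFP cells, 3 × 10^3 per well, 1536-well, plated on prespotted compound at 10 μM final, parasite-free screening media added to match infected plates; puromycin 10 μM positive, DMSO 0.5% negative; run in parallel with 48 h PbLuc assay at 37 °C, 5% CO2; viability by CellTiter-Glo luminescence, normalized to controls.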
For the compound `O=C(N[C@@H]1CCN(Cc2ccc(F)cc2F)C[C@H]1O)c1cccnc1`, the cytotoxicity at 10 µM is -10.4%.
The result for `O=C(c1cccnc1)N(Cc1ccncc1)C1CC1` reads 8.32%; that for `CCn1cc(CNC2CCN(c3cccc(C)c3C)CC2)cn1`, -9.99%; that for `CN(C)CC(=O)N1CC2(CCN(S(=O)(=O)c3ccccc3)C2)C1`, -6.34%.
With `COc1ccc(CNc2cc3[nH]c(O)nc3cc2C)cc1`, the cytotoxicity at 10 µM is 18.1%.
The result for `Cc1nn(C)c(C)c1C1CCCN1CC(=O)NC(C1CC1)C1CC1` (stereo not drawn) reads -5.38%.
In the case of `CCOc1ccc(C(=O)N2CCCC2c2c(C)nn(C)c2OC)cn1` (stereo not drawn), the cytotoxicity at 10 µM is 2.63%.
`CCSCCC(=O)NCc1cnn(-c2ccc(F)cc2F)c1`: the cytotoxicity at 10 µM is -5.61%.
To `O=C(COCc1ccco1)Nc1cc(C(F)(F)F)c[nH]c1=O` belongs -2.57%; to `O=c1[nH][nH]cc1-c1ccnc(NCCc2cccc(O)c2)n1`, -7.83%.
To `C=C(C)COc1ccccc1C(=O)NCCCc1nnn[nH]1` belongs -1.82%; to `CC(=O)N(C)Cc1ncn2c1CN(C(=O)C1CCCO1)CCC2` (stereo not drawn), -101%; to `C[C@@H]1CN(C2(C(=O)N3CCSCC3)Cc3ccccc3C2)C[C@H](C)O1`, 0.66%.
The result for `Cc1nc(COC(=O)c2cccc3c2OCCO3)no1` reads 5.55%; that for `c1ccc(C(Cn2cnnc2)N2CCOCC2)nc1` (stereo not drawn), 0.997%.
Take `Oc1ccc(Br)c(CNc2cccc(-c3nnc[nH]3)c2)c1`: the cytotoxicity at 10 µM was -38.9%.
To `CCN1CCC(CC(=O)N(C)CC(=O)c2ccc(O)cc2)CC1` belongs 1.73%.
To `CCOc1ccnc(N2CCN(C(=O)c3cn[nH]c3CC)CC2)n1` belongs -6.69%; to `CC(O)CCN(C)C(=O)Nc1cc(F)cc(Br)c1` (stereo not drawn), 4.12%; to `CN(C)C(=O)CSc1nnc(CCNC(=O)OC(C)(C)C)o1`, 13.7%.
To `c1cc(CNc2cnc(C3CCCN3)cn2)ccn1` (stereo not drawn) belongs -6.77%; to `CSc1ccccc1CC1CCCS(=O)(=O)C1` (stereo not drawn), 2.26%.
In the case of `CCC(CO)N(Cc1ccco1)C(=O)c1cccc(C)c1O` (stereo not drawn), the cytotoxicity at 10 µM is 0.126%.
The result for `Cc1ccc(C)c2c(O)cc(CNCc3ccc(S(N)(=O)=O)cc3)nc12` reads -9.06%.
Regarding `Cc1occc1C(=O)N1CCC2(CCN(Cc3nccs3)C2)CC1`, the cytotoxicity at 10 µM is -12.5%.
The result for `CN(C)CCN1C(=O)CCC12CCN(C(=O)c1cccnc1)CC2` reads 6.41%; that for `Cn1cnnc1CNC(=O)Nc1cc(C(F)(F)F)c[nH]c1=O`, -3.2%.
Take `CC1CN(C(=O)CN(Cc2ccccc2Cl)C2CCCC2)CCO1` (stereo not drawn): the cytotoxicity at 10 µM was -5.65%.
Take `O=S1(=O)N(c2ccccc2)C[C@@H](O)[C@]12CCNC2`: the cytotoxicity at 10 µM stood at 2.63%.
Regarding `c1cnc(-c2nc(C3CCOC3)no2)cn1` (stereo not drawn), the cytotoxicity at 10 µM worked out at 7.09%.
To `CC1(C)CC1C(=O)NS(=O)(=O)Cc1cc(-c2ccccc2)no1` (stereo not drawn) belongs -11%; to `O=C1C(NCc2nnc3n2CCCC3)CCN1c1ccccc1Cl` (stereo not drawn), -7.42%; to `O=C(NCc1cncc2c1CCN(Cc1ccccc1)C2)C1CC1`, 12.1%.
The result for `CN(C)CCN1CC2(CCCN(c3ccc(Cl)cn3)C2)CCC1=O` (stereo not drawn) reads 2.69%; that for `Cc1cccc(CN2C[C@@H]3OCCN(CC(=O)N(C)C)[C@@H]3C2)c1`, -110%.
The result for `Cc1ccc(N2CCOC(C)(C(=O)N(C)C)C2)nn1` (stereo not drawn) reads -4.43%.
Turning to `O=C(c1coc(COc2ccccc2F)n1)N1CCCO1`, the cytotoxicity at 10 µM amounted to 6.29%.
To `O=C(CCn1ccccc1=O)Nc1ccc(I)cc1` belongs 7.27%; to `Nc1nccnc1CC1CCCN(Cc2cccc3[nH]ccc23)C1` (stereo not drawn), 0.994%.
To `COc1c(C2CCCN2C(=O)c2ccc(C(N)=O)s2)c(C)nn1C` (stereo not drawn) belongs 0.00973%; to `O=C(c1cnc(-c2ncccn2)s1)N1CCCC(n2cccn2)C1` (stereo not drawn), -2.85%; to `Cc1cnc(CN(C)C2CCN(CCc3ccccn3)CC2)cn1`, -12.1%.
To `Cc1ccc(N2CCCc3sc(C(=O)NCCC#N)nc32)nn1` belongs 11.6%.
Take `Cn1ccc(C(=O)NC2CCC23CCN(Cc2cccnc2)CC3)c1` (stereo not drawn): the cytotoxicity at 10 µM is -12.1%.
The result for `O=C(Nc1nccs1)c1csc(NC2CCCC2)n1` reads 42%; that for `O=C(NS(=O)(=O)c1ccc(Cl)cc1F)c1cccc2c1OCCO2`, -5.33%.
To `COc1ccc(F)cc1S(=O)(=O)N1CCN(CCn2ccnc2)CC1` belongs -7.72%; to `CCC(=O)N1CCC2(CC1)C(=O)N(Cc1cccnc1)CCN2C`, 2.17%.
To `CCN1CCCC(C)(C(=O)NCCCc2nc(C)cs2)C1` (stereo not drawn) belongs 1.54%; to `COc1ccc(C2(C(=O)N3CC(c4cccnc4)C3)CC2(C)C)cc1` (stereo not drawn), 12.3%.
Regarding `O=C(C1CC1)N1CC[C@H](c2nc3ccccc3o2)C1`, the cytotoxicity at 10 µM was -4.07%.
As to `CCN(CC1CCCO1)C(=O)Nc1cccc(N2CCOCC2)c1` (stereo not drawn), the cytotoxicity at 10 µM amounted to 8.44%.
As to `CN(C)c1nccc(NCc2cc(-c3cccs3)n[nH]2)n1`, the cytotoxicity at 10 µM is -5.03%.
In the case of `CCOC1COC2(CCN(Cc3ccco3)CC2)C1` (stereo not drawn), the cytotoxicity at 10 µM is -2.98%.
To `Cc1nc(C)n(CC2CCCN(Cc3cccc(C(N)=O)c3)C2)n1` (stereo not drawn) belongs -29%.
The result for `COc1ccc(CN2CCC3(CC2)NC(=O)CC3c2ccncc2)cc1` (stereo not drawn) reads 5.97%; that for `CN(Cc1cccnc1)[C@@H]1CN(c2ccccn2)[C@@H]2CCCO[C@H]12`, 2.78%; that for `O=C1CCC2(CCCN(CCc3ccccc3)C2)N1Cc1cccnc1` (stereo not drawn), 4.05%.
For the compound `CCC(CNC(=O)C1CCC1)(OC)c1ccccc1` (stereo not drawn), the cytotoxicity at 10 µM was found to be 1.95%.
To `CCCn1nnnc1CN(c1ccc(C)cc1)C(C)C` belongs 4.15%.
In the case of `Cc1csc(N2CCCN(C(=O)c3csc(C)n3)CC2)n1`, the cytotoxicity at 10 µM is -3.96%.
The result for `CCOc1ncccc1NC(=O)N1CCCCCC1` reads -6.36%; that for `CC(C(=O)NCc1cccc(N2CCCC2=O)c1)S(C)(=O)=O` (stereo not drawn), 2.66%.
Take `CCC1CN(CC(=O)NCCN2CCCCCC2)c2ccccc2S1` (stereo not drawn): the cytotoxicity at 10 µM was -1.14%.
The result for `Cc1ccc(-c2cc(C(=O)NCC3CCOC3)n[nH]2)s1` (stereo not drawn) reads -4.09%; that for `CC(C)c1cc(C(=O)N2Cc3ccccc3CC2C(=O)O)nn1C` (stereo not drawn), 7.97%.
Take `COCCc1nc(CN2CC(C)(c3ccccc3)CCC2=O)no1` (stereo not drawn): the cytotoxicity at 10 µM is -3.07%.
With `COC(=O)c1cccn1C1CCN(C(=O)c2c(C)noc2C)CC1`, the cytotoxicity at 10 µM was -11.4%.
With `c1cnnc(NCC2CN(CCN3CCCCC3)CCO2)c1` (stereo not drawn), the cytotoxicity at 10 µM was -11.9%.
With `Cc1oc(C(C)C)cc1C(=O)N1C[C@@H]2CC[C@H]1CN(S(=O)(=O)N(C)C)C2`, the cytotoxicity at 10 µM was -127%.
Regarding `COc1ccc(C(=O)C2CCCN(CCCn3cccn3)C2)c(OC)c1` (stereo not drawn), the cytotoxicity at 10 µM is -12.2%.
To `Cc1csc(N2CCCN(C(=O)Cc3ccc(C)s3)CC2)n1` belongs -12%.
The result for `COCCCNc1nc(CNC(=O)C2CCC2)cc(-c2ccco2)n1` reads -11%.
